In article PMC2889702 (ACS chemical neuroscience, 2010):
pEC50, pIC50: −log10 of the molar value. Entries after “also recorded” stand apart in the source; their conditions may differ.

Columns and labels:
Assay type in all cases: cell-based
rat mGluR1 = rat mGluR1 (Rattus norvegicus, UniProt P23385)
In short: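 Rat mGluR1 stably expressed in BHK cells. Test compound run as a full 1:3 serial-dilution concentration–response, top final concentration 30 μM. Cells preincubated ~2.5 min with compound, then given an EC20 glutamate concentration, then EC80 glutamate 2 min later. Antagonism taken as blockade of the EC80 response. Data normalized to percent maximal glutamate response.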

other mGluR subtypes = experiment: selectivity against all of the mGluR subtypes; conditions: 10 μM compound
In short: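 Rat mGluR2, -3, -7, -8 and human mGluR6 were stably expressed in HEK cells coexpressing GIRK1/2. Rat mGluR5 was in HEK cells and rat mGluR1 in BHK cells. Cells received 10 μM final test compound or vehicle, then a full agonist concentration-response (glutamate; L-AP4 for mGluR7). mGluR1 instead: 1:3 compound series to 30 μM top final, EC20 then EC80 glutamate, blockade of EC80 response. Normalized to % Glu Max, triplicate.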

human mGluR4 [1] = molecular target: T1, human mGluR4 (Homo sapiens, UniProt Q14833); conditions: compared to (−)-PHCCC
human mGluR4 [2] = molecular target: T1, human mGluR4; experiment: calcium mobilization potency assay; conditions: for fold increase in potency against hmGluR4: compared to PHCCC / (−)-PHCCC

T1 sequence (Q14833 33-912): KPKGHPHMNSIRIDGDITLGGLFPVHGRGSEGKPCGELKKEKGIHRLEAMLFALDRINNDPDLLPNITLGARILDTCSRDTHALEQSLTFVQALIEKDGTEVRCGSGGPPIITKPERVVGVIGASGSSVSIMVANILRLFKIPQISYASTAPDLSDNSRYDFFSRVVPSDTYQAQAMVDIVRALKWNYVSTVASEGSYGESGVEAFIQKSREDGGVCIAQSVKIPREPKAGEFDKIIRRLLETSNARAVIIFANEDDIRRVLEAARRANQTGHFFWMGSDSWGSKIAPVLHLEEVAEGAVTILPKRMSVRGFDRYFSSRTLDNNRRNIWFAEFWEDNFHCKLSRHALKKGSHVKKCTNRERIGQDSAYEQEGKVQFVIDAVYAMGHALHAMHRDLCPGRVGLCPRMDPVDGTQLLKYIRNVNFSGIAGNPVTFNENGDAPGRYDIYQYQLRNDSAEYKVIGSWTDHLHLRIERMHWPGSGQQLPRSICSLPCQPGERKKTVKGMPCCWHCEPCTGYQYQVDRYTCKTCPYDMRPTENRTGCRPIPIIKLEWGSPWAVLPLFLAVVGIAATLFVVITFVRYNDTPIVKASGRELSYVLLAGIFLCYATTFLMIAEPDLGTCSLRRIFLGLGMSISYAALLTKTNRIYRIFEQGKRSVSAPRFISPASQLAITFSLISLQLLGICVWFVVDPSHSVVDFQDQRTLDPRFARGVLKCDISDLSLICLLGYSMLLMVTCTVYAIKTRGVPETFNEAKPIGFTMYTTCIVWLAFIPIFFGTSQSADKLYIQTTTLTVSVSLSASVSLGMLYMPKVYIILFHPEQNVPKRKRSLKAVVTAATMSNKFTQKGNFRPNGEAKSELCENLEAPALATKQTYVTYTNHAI
Chain of rat mGluR1 (P23385 19-1199): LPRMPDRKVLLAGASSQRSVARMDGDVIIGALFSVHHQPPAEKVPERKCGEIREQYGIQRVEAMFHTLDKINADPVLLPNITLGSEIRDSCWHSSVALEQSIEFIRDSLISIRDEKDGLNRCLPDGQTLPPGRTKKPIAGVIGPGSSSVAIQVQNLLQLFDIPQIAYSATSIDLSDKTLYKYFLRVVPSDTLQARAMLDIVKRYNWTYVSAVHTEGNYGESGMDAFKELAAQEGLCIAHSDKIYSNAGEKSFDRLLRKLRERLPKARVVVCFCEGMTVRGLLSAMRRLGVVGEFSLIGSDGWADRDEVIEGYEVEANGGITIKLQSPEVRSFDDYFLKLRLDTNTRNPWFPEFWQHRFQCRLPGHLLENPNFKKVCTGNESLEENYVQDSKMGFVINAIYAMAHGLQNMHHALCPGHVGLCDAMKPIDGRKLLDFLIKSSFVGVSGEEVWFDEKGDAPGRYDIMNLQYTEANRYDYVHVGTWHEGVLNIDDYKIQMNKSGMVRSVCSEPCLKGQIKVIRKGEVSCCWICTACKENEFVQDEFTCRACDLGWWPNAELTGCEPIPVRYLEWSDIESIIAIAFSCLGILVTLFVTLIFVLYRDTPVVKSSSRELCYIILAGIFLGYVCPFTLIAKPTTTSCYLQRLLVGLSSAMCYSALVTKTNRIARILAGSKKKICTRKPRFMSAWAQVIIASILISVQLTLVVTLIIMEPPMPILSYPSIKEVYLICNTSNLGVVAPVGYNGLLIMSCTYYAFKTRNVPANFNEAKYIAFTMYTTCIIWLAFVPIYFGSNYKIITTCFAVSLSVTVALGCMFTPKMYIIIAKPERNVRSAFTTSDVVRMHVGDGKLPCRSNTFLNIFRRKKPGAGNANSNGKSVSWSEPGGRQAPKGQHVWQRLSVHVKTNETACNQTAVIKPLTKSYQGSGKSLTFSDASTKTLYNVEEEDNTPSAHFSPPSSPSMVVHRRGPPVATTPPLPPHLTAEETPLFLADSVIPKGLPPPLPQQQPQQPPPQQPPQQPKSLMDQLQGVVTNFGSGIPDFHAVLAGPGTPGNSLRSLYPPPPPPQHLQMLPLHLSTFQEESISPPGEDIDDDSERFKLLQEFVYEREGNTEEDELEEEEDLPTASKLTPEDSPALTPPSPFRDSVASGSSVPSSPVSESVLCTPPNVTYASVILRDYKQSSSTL

O=C(Nc1ccccc1)C12CC1/C(=N\O)c1ccccc1O2 (racemic) [(±)-PHCCC, PHCCC]
% Glu Max (mGluR1) (rat mGluR1; rat mGluR1, normalized to percent maximal glutamate response): 23%
pIC50 (rat mGluR1; read-out: mGluR1 IC50): 5.68

O=C(Nc1ccccn1)C12CC1/C(=N\O)c1ccccc1O2 (single isomer, unassigned; (-)) [(−)-10c]
activity against the other mGluR subtypes tested (other mGluR subtypes): devoid of activity
fold enhancement in efficacy (human mGluR4 [1]): 2 fold
agonist activity of compound added alone (human mGluR4 [2]; 30 μM compound alone, before glutamate addition, calcium mobilization): do not exhibit agonist activity; also recorded: only act in the presence of glutamate
agonist activity of compound added alone at higher concentrations (human mGluR4 [2]; >30 μM compound alone, data not shown): some intrinsic agonist activity
fold increase in potency against hmGluR4 (human mGluR4 [2]; listed as 10c): > 4 fold
fold increase in potency against hmGluR4 (human mGluR4 [2]; listed as (-)-10c): 4 fold

O=C(Nc1ccccn1)C12CC1/C(=N\O)c1ccccc1O2 (stereo not shown) [Compound 5i, (E)-7-(Hydroxyimino)-N-(pyridin-2-yl)-1,1a,7,7a-tetrahydrocyclopropa[b]chromene-1a-carboxamide]
mGluR1 activity (rat mGluR1; result in words, NAM=negative allosteric modulator): devoid of any mGluR1 activity
pEC50 (human mGluR4 [2]): 6.06
